# HSF1 inhib: HSF1 inhibition; NIH3T3-HGL HSE-luciferase, MG132-induced, luminescence 8 h; active compounds read low; activity change, negative = inhibition, % at 7.5 µM (by protocol); 0.77% of 300,000 active; AID 2098;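 active means more than half of replicate wells show activity change below -50%, luminescence cut by over half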;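 further: luciferase reports HSF-1 transcriptional activity via heat shock element; 0% = median of DMSO wells and -100% = zero luminescence signal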
# HSF1 activator: increases HSF-1 driven luciferase reporter signal. AID 504408. activation, % at 9 µM. NIH3T3-HGL HSF-1 luciferase reporter, MG132, 8 h; 100% = twice DMSO control signal. 1.7% of 300,000 active;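 active means mean replicate activation of at least 50% with a set share of replicates each reaching 50%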;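 further: 0% = median of the neutral control wells and 100% = twice that signal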
# T cruzi repl: blocks replication of Trypanosoma cruzi; T. cruzi beta-gal in NIH3T3, luminescence, 90 h; inhibition, % (concentration not given with the values); 1.4% of 300,000 active; AID 1885;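 active means mean inhibition across valid replicates above about 55%, limit read from the data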;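 further: signal also drops with host cell toxicity which is not excluded here; 0% = plate median of DMSO wells and 100% = zero luminescence signal; higher percent means less beta-gal luminescence so fewer parasites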
#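 Assay system: NIH/3T3 host cells with β-galactosidase reporter T. cruzi; input: 5,000 host fibroblasts per well; compound: single 50 nL compound addition per well in DMSO; timing: ≥90 h infection period, 3 h prior cell attachment; measured by: GalScreen β-gal luminescence, detergent lysis, 60 min; evaluation: percent inhibition of parasite-derived β-gal signal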
# Hsp70 act: Hsp70 transcriptional activation, primary screen; AID 1203; HeLa Hsp70 promoter luciferase reporter, luminescence; scaled: vehicle 0, proteasome-inhibitor control 100%; 0.04% of 200,000 active; activation, % at 10 µM;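 active means activation above the mean across all tested compounds plus 3 SD, cutoff set per campaign, cut at about 5.5% in these data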;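 further: 100% = MG132 at 30 µM as the positive control and 0% = DMSO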
# Lmaj promast: inhibitors of Leishmania major promastigote growth | Leishmania major promastigotes, resazurin fluorescence viability | inhibition, % at 10 µM | 9% of 200,000 active | AID 1063; in the data active means inhibition above about 50%;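 further: promastigotes grown with compound for 44 hours at 28 °C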
# * marks the source's active call; other numbers are inactive results; ? = inconclusive; . = no result shown. This excerpt belongs to a sample that is enriched for hits.
SMILES,HSF1 inhib,HSF1 activator,T cruzi repl,Hsp70 act,Lmaj promast
CCN(C(=O)CSc1nnc(Nc2ccccc2)s1)C1CCS(=O)(=O)C1 (stereo not given),-1.0,-3.3,4.1,-0.2,57.7*
Cc1ccc(-n2ncc(Cl)c2C(=O)NC2CC2)cc1,15.3,53.9*,-29.7,0.7,-2.0
O=C(O)COc1ccc(/C=C/C(=O)c2ccc(C3CCCCC3)cc2)cc1,-5.6,-9.8,12.6,.,.
CCN(CC)S(=O)(=O)c1ccc(C)c(NC(=S)N2CCN(c3ccccn3)CC2)c1,6.8,-11.2,0.8,.,.
COc1cc(CN(C)CC2CCCN(CCc3ccccc3F)C2)cc(Cl)c1OC (stereo not given),-4.9,0.9,57.7*,.,.
CC(=O)Cc1nsc(NC(=O)c2ccc(COc3ccccc3)o2)n1,0.5,-14.8,-27.0,-0.3,-4.7
Cc1c(C(=O)Nc2ccc3c(c2)OCCO3)cnn1C,-60.8*,-65.4,-12.7,.,.
CCNC(=O)c1ccc(NS(=O)(=O)c2ccc3[nH]c(=O)[nH]c3c2)cc1,-12.6,-14.3,-18.3,.,.
C/C(=N\Nc1nc(C)cc(-c2ccccc2)n1)c1ccc(C)o1,10.5,?,-3.9,-0.3,45.7
COC(=O)c1cc(C)sc1NC(=O)CN1CCN(C(=O)C2CCCO2)CC1 (stereo not given),2.0,-14.9,9.8,.,.
CCc1cccc(C)c1NC(=O)C(c1ccccc1)N1CCC1=O (stereo not given),4.6,1.6,-0.3,-0.2,-2.1
O=C(Nc1ccc(NC(=S)NC(=O)c2ccccc2F)cc1)c1cccs1,-0.7,-2.4,33.3,-0.3,95.7*
COc1ccc(/C=C/C(=O)Nc2cccc(C(C)=O)c2)cc1,9.4,20.0,-8.4,-0.1,85.5*
COc1ccc(/C=C/C(=O)c2ccc(OC)cc2OC)cc1,2.1,12.0,-9.5,0.5,25.8
O=C(NC(c1ccc(Cl)cc1)c1c(O)ccc2ccccc12)c1ccccc1 (stereo not given),.,.,.,-0.4,99.2*
O=C(c1ccc(F)cc1F)N1CCCc2ccccc21,-4.0,-0.3,-11.2,.,.
Cc1nc2c3cc(F)ccc3n(Cc3ccccc3F)c2s1,13.0,20.9,-53.6,-0.3,-3.2
CCc1ccc(NC(=O)C(C)Oc2nnc(-c3cccs3)c(-c3cccs3)n2)cc1 (stereo not given),8.3,17.9,21.2,-0.3,84.1*
Cc1onc(-c2ccccc2)c1C(=O)NC(=S)NNC(=O)c1ccccc1O,-22.1,-31.2,-13.7,-0.3,66.9*
COCCCNc1nc(SCc2ccccc2)nc2sc3c(c12)CCC3,1.1,32.2,25.4,-0.3,6.3
O=C(Cc1csc(N2CCOCC2)n1)N/N=C/c1ccc(Cl)cc1Cl,3.1,48.9,-8.1,-0.4,69.3*
Cc1cc(C(=O)CSc2n[nH]c(-c3ccccc3F)n2)c(C)n1Cc1cccs1,11.4,-1.3,25.8,0.0,83.1*
Cc1c(C(=O)Nc2ccc(F)cc2)sc2ncn(CC(=O)N3CCCCC3)c(=O)c12,-54.7*,-64.5,16.2,.,.
CC1CCN(c2nc(-c3ccncc3)nc3ccccc23)CC1,-38.0,-50.3,51.0,0.1,98.9*
COc1cc(C(=O)Nc2nc(-c3ccc(C)cc3)cs2)ccc1OCC(=O)N1CCOCC1,-10.4,-4.4,54.7*,0.0,94.8*
SMILES,HSF1 inhib,HSF1 activator,T cruzi repl,Hsp70 act,Lmaj promast
c1nc(N2CCOCC2)c2c3c(sc2n1)CCCC3,-12.6,-22.7,-0.6,-0.1,-2.1
COc1cc(/C=N/NC(=O)Cc2csc(N3CCOCC3)n2)cc(OC)c1O,0.9,-3.9,3.4,0.1,-5.0
O=c1oc2ccccc2cc1-c1nc(-c2ccccc2)no1,36.2,62.6*,-12.6,-0.1,-1.2
O=C(N/N=C(\Cc1ncc[nH]1)c1ccccc1)c1ccncc1,10.5,19.3,18.2,-0.2,7.0
O=C(CN1C2CCCC1CC(NC(=O)c1ccccc1)C2)Nc1ccccc1 (stereo not given),2.7,11.3,15.8,.,.
COc1ccccc1-c1nc2n(n1)C(c1cccs1)C(C(=O)Nc1cccnc1)=C(C)N2 (stereo not given),4.8,16.2,52.4,0.1,98.5*
O=C(COC(=O)c1cccs1)c1ccc2c(c1)OCCO2,-52.2*,-59.6,-6.3,0.2,-6.0
Cc1cc(C)c2sc(N(CCCN(C)C)C(=O)c3ccc(S(=O)(=O)N(C)C4CCCCC4)cc3)nc2c1,1.9,2.4,55.4*,.,.
CN(CCN1CCOCC1)Cc1nc(-c2cccs2)no1,6.8,22.6,-1.6,0.0,72.8*
COc1ccc(N2CCN(C(CNC(=O)C(=O)NCCCn3ccnc3)c3cccnc3)CC2)cc1 (stereo not given),-8.0,-2.9,62.7*,-0.1,1.4
CCCN1C/C(=C/c2ccc3c(c2)OCO3)C(=O)/C(=C/c2ccc3c(c2)OCO3)C1,3.1,16.4,-1.9,-0.5,100.3*
COc1cc(C2N(C)CCC3(OCCO3)C2(C)C)cc(OC)c1OC (stereo not given),-3.0,0.0,-6.3,-0.5,57.9*
O=C(CNCc1cccs1)Nc1ccc(OC(F)(F)F)cc1,18.2,36.6,1.9,.,.
COCCN1Cc2cccc(C(=O)Nc3ccc4c(c3)OCCO4)c2C1=O,-52.3*,-56.4,1.5,0.1,-3.8
CCOC(=O)c1sc(Nc2nc3c(F)cccc3s2)cc1C,45.3,?,0.1,-0.4,78.1*
O=C(O)CCN1C(=O)c2ccc(NC(=O)COc3ccccc3)cc2C1=O,1.4,-16.8,-14.1,.,.
Cc1ccc(S(=O)(=O)NCC(c2ccccc2)N2CCN(c3ccc(F)cc3)CC2)cc1 (stereo not given),22.9,54.0*,8.6,.,.
CC(C)NC(=S)N1CCN(S(=O)(=O)c2cccc(C(F)(F)F)c2)CC1,-19.0,-14.2,-7.7,-0.3,95.2*
COc1ccc(/C=C/CN2CCN(Cc3ccccc3)C(CCO)C2)cc1 (stereo not given),-4.0,5.9,42.0,-0.1,32.5
C=CCN1C(=O)C(C)(C)N(C(C)=O)c2ccccc21,-8.1,9.0,-5.3,0.3,-1.6
Fc1cccc2sc(Nc3nc4cc5c(cc4s3)OCO5)nc12,21.9,36.3,20.1,0.5,60.1*
CCCOc1ccc(C(=O)NNC(=O)c2cccc(S(=O)(=O)N3CCN(C(C)=O)CC3)c2)cc1OC,-9.3,-34.2,-8.7,.,.
O=c1[nH]c(Cc2ccccn2)nc2scc(-c3ccccc3Cl)c12,-0.3,3.9,3.0,0.1,9.4
COc1ccc(OC)c(N(C)S(=O)(=O)c2cc3c(cc2C)NC(=O)CO3)c1,-3.7,-10.5,0.8,.,.
Cn1nnc(C(O)CNCc2cccs2)n1 (stereo not given),-3.9,-21.1,-10.1,0.2,-3.1
Cc1cc(C)c2cc(CN(CCO)C(=O)Nc3ccc(F)cc3)c(=O)[nH]c2c1,-4.9,-13.3,34.4,-0.4,-2.0
CCOc1cc(CNCCO)cc(Br)c1OCc1ccc(Cl)cc1Cl,-1.4,2.2,35.6,-0.3,100.7*
O=C(NCc1ccccc1)C1(c2cccc(F)c2)CCCC1,.,.,.,-0.3,21.3
